Calls of active or inactive are those of the source. No cut-off for these calls is given here.
Legend:
[1] = Chemical stability of the compound in phosphate buffer saline assessed as half life at 10 uM at pH 7.4 by LC-MS/MS analysis; assay type: physicochemical; details: phosphate buffered saline
How it was run: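 Compound diluted from DMSO (or methanol) stock to 10 µM, 2% solvent final, n=2. Matrix was 0.1 M PBS pH 7.4, or […] HCl with 2 mg/mL NaCl adjusted to pH 1.2. Mixed on a shaker; sampled at nominal 5, 15, 30 and 60 min plus T=0. LC-MS/MS with internal standard; % remaining relative to T=0. Formation of parent also monitored.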

[2] = tested on: Plasma; experiment: Half life in dog plasma assessed as formation of galiellalactone at 5 uM by LC-MS/MS analysis; assay type: ADME, cell-free, Canis lupus familiaris
How it was run: (§1)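 Plasma of each species incubated at 37 °C with compound at 5 µM initial, 1% DMSO, n=2. Simvastatin and eucatropine run as controls. Aliquots taken at 0, 5, 15, 30 and 60 min and quenched with acetonitrile containing internal standard, then analysed by LC-MS/MS.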

[3] = tested on: Plasma; experiment: Half life in rat plasma assessed as formation of galiellalactone at 5 uM by LC-MS/MS analysis; assay type: ADME, cell-free; how it was run: as §1
[4] = tested on: Mus musculus; experiment: Apparent half life in mouse plasma assessed as galiellalactone level at 40 mg/kg, po by LC-MS/MS analysis; assay type: ADME, organism-based; details: in vivo
How it was run: (§2)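 Single dose to mice; oral, iv or ip as listed, in 5% DMSO/50 mM citrate buffer pH 4.0 (dosing solutions 0.5, 2 or 5 mg/mL). Oral dosing at 20 mL/kg. Terminal blood under barbiturate anaesthesia at eight time-points to 8 h, n=3 mice per time-point, EDTA plasma. Acetonitrile precipitation with internal standard, LC-MS/MS against plasma calibration lines. Non-compartmental analysis on mean data, trapezoidal AUC.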

[5] = tested on: Mus musculus; experiment: AUC (0 to t) in mouse plasma assessed as galiellalactone level at 40 mg/kg, po by LC-MS/MS analysis; assay type: ADME, organism-based; details: in vivo; how it was run: as §2
[6] = tested on: Mus musculus; experiment: AUC (0 to infinity) in mouse plasma at 40 mg/kg, po by LC-MS/MS analysis; assay type: ADME, organism-based; design: dose 40 mg/kg, route oral, time infinity; details: in vivo; how it was run: as §2
[7] = tested on: Mus musculus; experiment: Tmax in mouse plasma assessed as galiellalactone level at 100 mg/kg, po by LC-MS/MS analysis; assay type: ADME, organism-based; details: in vivo
[8] = tested on: Hepatocyte; experiment: Prodrug conversion in mouse hepatocytes assessed as formation of 3-beta-(N-Acetyl-L-cysteine)-2a-beta,3-dihydrogaliellalactone after 2 hrs by UPLC-MS analysis; assay type: ADME, cell-based
How it was run: (§3)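 Cryopreserved mouse hepatocytes incubated with an initial 10 µM test item (DMSO stock) in Celsis InVitro HI medium, pH 7.4, 37 °C. Cell viability checked by Trypan blue. Sampled at 0 and 120 min and stopped with an equal volume of acetonitrile. Analysed by UPLC/Q-TOF-MS.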

[9] = tested on: DU-145; experiment: Antitumor activity against human DU145 cells xenografted in NMRI mouse assessed as reduction of tumor growth rate at 40 mg/kg, po administered 5 times per week for 4 weeks measured on day 26 and day 29 relative to vehicle-treated control; assay type: functional, organism-based
How it was run: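 NMRI-nude male mice given 1.5 million DU145 cells s.c. in the flank. After four weeks, split into two groups of ten. Oral gavage with compound at 40 mg/kg or vehicle (50 mM citrate pH 4.0, 2% DMSO), daily five times per week for four weeks. Caliper measurement twice weekly; volume = width × length × height × 0.52.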

[10] = tested on: Mus musculus; experiment: Toxicity in NMRI mouse xenografted with human DU145 cells assessed as weight loss at 40 mg/kg, po administered 5 times per week for 4 weeks measured on day 26 and day 29; assay type: organism-based, DU-145; details: in vivo, 672 h
How it was run: (§4)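 Male NMRI-nude mice, 20 in total, were given 1.5 million DU145 cells subcutaneously in the flank. After 4 weeks they were split into two groups of 10. Each group was gavaged with 40 mg/kg or with vehicle (50 mM citrate buffer pH 4.0, 2% DMSO) daily, 5 times per week for 4 weeks. Body weight, behaviour, side effects and survival were monitored, and tumours were measured twice weekly by caliper.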

[11] = tested on: Mus musculus; experiment: Toxicity in NMRI mouse xenografted with human DU145 cells assessed as behavioral alterations at 40 mg/kg, po administered 5 times per week for 4 weeks measured on day 26 and day 29; assay type: organism-based, DU-145; details: in vivo, 672 h; how it was run: as §4
[12] = tested on: DU-145; experiment: Induction of apoptosis in human DU145 cells xenografted in NMRI nude mouse assessed as increase in cleaved caspase3 level at 40 mg/kg, po administered 5 times per week for 4 weeks by immunohistochemical analysis; assay type: functional, organism-based
How it was run: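 DU145 cells (1.5 million) inoculated subcutaneously in the flank of NMRI-nude male mice. After four weeks, 10 mice per group were dosed orally by feeding needle with 40 mg/kg or vehicle (50 mM citrate buffer pH 4.0, 2% DMSO), five days a week for four weeks. Tumours were fixed in formaldehyde and stained for cleaved caspase-3. Positive cells were counted as the mean per view over five 10x views per section.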

[13] = tested on: Mus musculus; experiment: Effect on STAT3 phosphorylation in NMRI mouse xenografted with human DU145 cells at 40 mg/kg, po administered 5 times per week for 4 weeks by immunohistochemical analysis; assay type: functional, organism-based; details: DU-145
How it was run: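 Tumours from the oral DU145 xenograft study were fixed in formaldehyde and sectioned. IHC used the EnVision Flex kit with anti-Ki67 and anti-pSTAT3 antibodies, imaged at 10× bright field. Ki67 scored as Ki67-positive cells over total cells.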

[14] = tested on: Mus musculus; experiment: Toxicity in CD1 mouse assessed as change in body weight at 40 mg/kg, administered as single dose through oral gavage measured on day 1 (reference value: 33.5 +/- 4.34 g); assay type: organism-based; details: in vivo
[15] = tested on: Mus musculus; experiment: Toxicity in CD1 mouse assessed as change in body weight at 40 mg/kg, administered as single dose through oral gavage measured on day 4 (reference value: 34.68 +/- 4.71 g); assay type: organism-based; details: in vivo
[16] = tested on: Mus musculus; experiment: Toxicity in CD1 mouse assessed as change in body weight at 200 mg/kg, administered as single dose through oral gavage measured on day 8 (reference value: 32.28 +/- 4.42 g); assay type: organism-based; details: in vivo
[17] = tested on: Mus musculus; experiment: Toxicity in CD1 mouse assessed as change in body weight at 400 mg/kg, administered as single dose through oral gavage measured on day 8 (reference value: 32.28 +/- 4.42 g); assay type: organism-based; details: in vivo
[18] = tested on: Mus musculus; experiment: Tmax in mouse plasma assessed as galiellalactone level at 10 mg/kg, po by LC-MS/MS analysis; assay type: ADME, organism-based; details: in vivo
[19] = tested on: Mus musculus; experiment: AUC (0 to t) in mouse plasma assessed as galiellalactone level at 10 mg/kg, po by LC-MS/MS analysis; assay type: ADME, organism-based; details: in vivo; how it was run: as §2
[20] = tested on: Mus musculus; experiment: AUC (0 to infinity) in mouse plasma assessed as galiellalactone level at 10 mg/kg, po by LC-MS/MS analysis; assay type: ADME, organism-based; design: dose 10 mg/kg, route oral, time infinity; details: in vivo; how it was run: as §2
[21] = tested on: Hepatocyte; experiment: Prodrug conversion in mouse hepatocytes assessed as galiellalactone formation of after 2 hrs by UPLC-MS analysis; assay type: ADME, cell-based; how it was run: as §3
[22] = tested on: Mus musculus; experiment: Toxicity in NMRI mouse xenografted with human DU145 cells assessed as mouse survival at 40 mg/kg, po administered 5 times per week for 4 weeks measured on day 26 and day 29; assay type: organism-based, DU-145; details: in vivo, 672 h; how it was run: as §4
[23] = tested on: Mus musculus; experiment: Toxicity in CD1 mouse assessed as effect on histopathological parameters at 40 to 400 mg/kg, administered as single dose through oral gavage; assay type: organism-based; details: in vivo
How it was run: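 Male CD1 mice, 7 weeks old, 5 per group, given one oral gavage dose of 40, 200 or 400 mg/kg in 50 mM citrate buffer, pH 4.0, 5% DMSO, alongside a vehicle control group. Clinical signs, clinical pathology and histopathology were assessed, with the study ending on day 8.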

`COC(=O)[C@H](CS[C@H]1C2C(=O)O[C@@H]3CC[C@H](C[C@@H]1C)[C@]23O)NC(C)=O` (stereo partly drawn) showed a half-life at 10 µM [1] greater than 150 min, a t1/2 [2] of less than 5 min and a t1/2 [3] of less than 5 min. The “t1/2(app)” value [4] was 180 min, the AUCt [5] was 213 µg/mL/min and the AUC [6] was 215 µg/mL/min. For the same molecule, the Tmax [7] was 15 min, the Drug metabolism [8] was “metabolite_detected” and the inhibition [9] was “Active”. For the same molecule, the Activity [10] was “Non-toxic”, the Activity [11] was “Non-toxic” and the Activity [12] was “Active”. The Activity [13] was “inactive”, the Activity [14] was 32.52 g and the Activity [15] was 33.68 g. For the same molecule, the Activity [16] was 33.02 g, the Activity [17] was 32.1 g and the Tmax [18] was 15 min. For the same molecule, the AUCt [19] was 117 µg/mL/min, the AUC [20] was 120 µg/mL/min and the Drug metabolism [21] was “metabolite_detected”. The Activity [22] was “Non-toxic” and the Activity [23] was “Non-toxic”.

— ChEMBL document CHEMBL3822375, “Preclinical Characterization of 3β-(N-Acetyl l-cysteine methyl ester)-2aβ,3-dihydrogaliellalactone (GPA512), a Prodrug of a Direct STAT3 Inhibitor for the Treatment of Prostate Cancer” (J Med Chem, 2016)
